# Screens: PubChem, Broad Institute
# Rows were chosen to be rich in hits. Some 2% of all compounds tested hit in one or more screens of this group.
# XiGFP reactiv: reactivates the inactive X chromosome in mouse fibroblasts; XiGFP mouse fibroblasts, % GFP-positive cells imaging, 3 d; cells co-treated with 5-aza-dC sensitizer; scaled so ellipticine positive control = 100%; activation, % at 7.58 µM; 360,000 tested, 0.055% active;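 active means mean normalized replicate activation at least 10% and every replicate at or above 10%; inconclusive means only one of the two criteria met; inactive means mean below 10% and not all replicates reach 10%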
#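 System: 68-5-11 XiGFP fibroblast line | Buffer or medium: DMEM containing 5-aza-dC | Compound: Single point | Times: Compounds 3 days, fix/stain 15 min at room temperature | Benchmarks: Positive control ellipticine, 6 µM final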
# E-sel inducer: E-selectin induction on HUVECs; P16581; AID 686992; HUVEC E-selectin immunofluorescence imaging; normalized: neutral wells 0, TNF-alpha wells 100; 260,000 tested, 0.37% active; activation, % at 7.58 µM;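 active means mean E-selectin-positive cell signal at least 10% of the positive control, reached in at least 60% of replicates, without over 20% cell loss; inconclusive means no rule given, readout overlaps actives, possibly toxicity-flagged; inactive means the rest, including those meeting only one limit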
#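 Test system: HUVEC | Signal: Immunofluorescence imaging | Read-out: Percent E-selectin-positive cells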
# S100A4 MyoIIA: blocks human S100A4 binding to myosin IIA peptide | P26447 | 360,000 tested, 0.14% active | AID 652163 | S100A4/TAMRA-MyoIIA peptide fluorescence polarization | inhibition, % at 10.7 µM;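 active means mean inhibition of at least 70% across replicates, with every replicate also reaching that level; inconclusive means mean inhibition reaches 70% but some replicates fall short; inactive means mean inhibition below 70%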
# Target sequence (P26447 whole entry, looked up): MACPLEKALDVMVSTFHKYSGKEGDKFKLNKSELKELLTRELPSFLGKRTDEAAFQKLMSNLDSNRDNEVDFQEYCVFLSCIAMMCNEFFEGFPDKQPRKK
#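 Material: S100A4 monomer protein | Medium: HEPES pH 7.2 with CaCl2, KCl, NaCl, DTT, Triton | Reagent: Labelled myosin peptide probe, 5 nM | Doses: One dose per compound | Times: 5 min incubation before reading | Benchmarks: Neutral control DMSO, positive control TFP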
# DENV2 CPE: inhibitors of DENV2 cytopathic effect. DENV2-infected cells, cytopathic effect rescue, plate reader. CPE inhibition, % at 9.99 µM. 350,000 tested, 1.7% active. AID 651640; in the data active means CPE inhibition above about 20%, passing the limit was not always enough; inconclusive means no clear call, values can overlap the other calls; tested in BHK-21 cells
# Numbers stand for hits; 0 = inactive; ? = inconclusive; - = no result shown.
SMILES,XiGFP reactiv,E-sel inducer,S100A4 MyoIIA,DENV2 CPE
COCCCN1CC(=O)N2C(c3ccccc3)c3[nH]c4ccccc4c3C[C@H]2C1=O (stereo partly drawn),0,-,0,0
Cc1sc2cc3c(c(C(=O)c4ccccc4)[n+]2c1C)-c1cccc2cccc-3c12,0,-,0,36
C[C@@H]1CN([C@@H](C)CO)C(=O)Cc2cc(NC(=O)CCN3CCOCC3)ccc2O[C@@H]1CN(C)C,0,-,128,0
CO/N=C/C(C#N)=C/c1cc(C(=O)c2ccccc2)cn1C,0,-,0,46.3
COc1ccc(CCN(C)C(=O)c2c(C)nn(CC(C)C)c2Cl)cc1OC,0,-,0,0
C=C(C)c1ccccc1NC(=O)CCN1C(=O)c2ccccc2S1(=O)=O,0,0,0,0
C[C@@H]1CN([C@H](C)CO)C(=O)c2cccc(NC(=O)Nc3ccccc3)c2O[C@@H]1CN(C)Cc1ccc(C(=O)O)cc1,0,0,0,0
N#C/C(=N\Nc1ccc(Cl)cc1)C(N)=S,0,72.1,0,0
O=S(=O)(c1ccccc1)N1CC2(C1)[C@@H](c1ccccc1)[C@@H](CO)N2CC1CCCC1,0,-,0,27
C[C@H](CO)N1C[C@H](C)[C@@H](CN(C)C(=O)C2CCC2)Oc2cc(-c3cncnc3)ccc2S1(=O)=O,0,0,0,29
Nc1cccc2c(=O)c3ccccc3[nH]c12,0,0,0,0
COc1ccc(C(=O)Nc2ccnn2C2CCN(C(=O)c3cnsn3)CC2)cc1,0,0,0,40
CCCC1NC(=O)c2cc3ccccc3cc2-n2c1nc1ccc(F)cc1c2=O (stereo not drawn),0,0,0,67
CN(CC(=O)Nc1ccc(Br)cc1)Cc1ccccc1,0,97.4,0,0
C[C@@H]1CN([C@@H](C)CO)C(=O)c2cc(NC(=O)NC3CCCCC3)ccc2O[C@@H](C)CCCCO[C@H]1CN(C)CC1CC1,0,0,0,0
COc1ccccc1OCC(=O)N/N=C/C=C/c1ccc([N+](=O)[O-])o1,0,-,0,0
CCNC(=O)C[C@@H]1CC[C@H]2[C@@H](COC[C@H](O)CN2C(=O)CC)O1,0,0,0,48
CS(=O)(=O)NCCNc1cc(Cl)ccc1[N+](=O)[O-],0,95,0,0
O=[N+]([O-])c1ccc(O)c(/C=N/NC(=S)Nc2ccc(Cl)cc2Cl)c1,0,-,0,0
Cc1ccc(CNS(=O)(=O)c2ccc(-c3cnc(C4CC4)o3)cc2)cc1,0,0,0,0
COc1ccc(C(=O)NCCc2c[nH]c3ccccc23)cc1S(=O)(=O)N1CCCCC1C (stereo not drawn),0,-,0,0
COc1ccc(Cl)cc1NC(=O)CN(C)CC(=O)Nc1ccc(C)cc1Br,0,0,0,0
CO[C@H]1CN(C)C(=O)c2ccc(NC(=O)CC(F)(F)F)cc2OC[C@H](C)N(C(=O)C2CCOCC2)C[C@H]1C,0,0,0,24
COc1ccccc1NC(=O)N1CCCCN2[C@H](C1)[C@@H](c1ccc(C#CC3CC3)cc1)[C@@H]2CO,-,-,81,0
CCc1cc(Cn2nc(-c3ccccc3)cc2C(=O)NCc2cccc(C(F)(F)F)c2)on1,0,0,0,0
SMILES,XiGFP reactiv,E-sel inducer,S100A4 MyoIIA,DENV2 CPE
COc1ccccc1N(CC(=O)N1CCCCCC1)S(=O)(=O)c1ccc(C)cc1,0,0,0,0
COC(=O)C(Cc1ccccc1)NC(=O)c1ccc(C)cc1 (stereo not drawn),0,-,0,0
Cc1ccc(S(=O)(=O)NCC[C@H]2CC[C@@H](NC(=O)Nc3ccccc3F)[C@@H](CO)O2)cc1,0,0,0,0
O=C(Nc1ccccc1C(=O)NCc1ccccc1)c1ccccc1Br,0,0,-,-
Cc1cc(NN=Cc2ccccn2)nc2ccccc12,0,0,0,0
COc1cccc(CN(C)C(=O)CN2C(=O)NC3(CCCc4ccccc43)C2=O)c1 (stereo not drawn),0,0,0,73
C[C@@H]1CN([C@H](C)CO)C(=O)Cc2cc(NS(=O)(=O)c3ccc(Cl)cc3)ccc2O[C@@H]1CN(C)C(=O)Nc1ccccc1,0,0,0,27
Cc1noc(C)c1S(=O)(=O)Nc1ccc2c(c1)CC(=O)N([C@H](C)CO)C[C@@H](C)[C@H](CN(C)C(=O)Nc1cccc3ccccc13)O2,0,32.1,0,0
